Experimental findings from ChEMBL document CHEMBL1123755, “Conformationally defined adrenergic agents. 5. Resolution, absolute configuration, and pharmacological characterization of the enantiomers of 2-(5,6-dihydroxy-1,2,3,4-tetrahydro-1-naphthyl)imidazoline: a potent agonist at alpha-adrenoceptors” (J Med Chem, 1987) are described below.

The target in experiment [1] is T1, Adrenergic receptor alpha-1 (Rattus norvegicus, UniProt P15823+P23944+P43140).
T1 sequence (P15823 whole entry): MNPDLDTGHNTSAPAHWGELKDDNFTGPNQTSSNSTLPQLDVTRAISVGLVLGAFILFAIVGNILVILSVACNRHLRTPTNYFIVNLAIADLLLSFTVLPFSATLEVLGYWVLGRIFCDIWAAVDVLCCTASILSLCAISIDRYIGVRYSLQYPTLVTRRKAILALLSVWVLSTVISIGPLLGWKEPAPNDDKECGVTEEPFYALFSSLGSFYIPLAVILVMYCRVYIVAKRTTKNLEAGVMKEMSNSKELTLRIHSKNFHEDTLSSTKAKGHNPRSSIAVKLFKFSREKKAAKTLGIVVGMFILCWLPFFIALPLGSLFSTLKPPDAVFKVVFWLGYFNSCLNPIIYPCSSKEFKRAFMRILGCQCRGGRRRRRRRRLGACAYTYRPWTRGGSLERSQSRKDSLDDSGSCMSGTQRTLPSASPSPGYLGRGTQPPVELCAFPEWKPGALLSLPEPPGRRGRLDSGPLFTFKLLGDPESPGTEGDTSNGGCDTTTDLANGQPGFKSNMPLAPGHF
T1 sequence (P23944 whole entry): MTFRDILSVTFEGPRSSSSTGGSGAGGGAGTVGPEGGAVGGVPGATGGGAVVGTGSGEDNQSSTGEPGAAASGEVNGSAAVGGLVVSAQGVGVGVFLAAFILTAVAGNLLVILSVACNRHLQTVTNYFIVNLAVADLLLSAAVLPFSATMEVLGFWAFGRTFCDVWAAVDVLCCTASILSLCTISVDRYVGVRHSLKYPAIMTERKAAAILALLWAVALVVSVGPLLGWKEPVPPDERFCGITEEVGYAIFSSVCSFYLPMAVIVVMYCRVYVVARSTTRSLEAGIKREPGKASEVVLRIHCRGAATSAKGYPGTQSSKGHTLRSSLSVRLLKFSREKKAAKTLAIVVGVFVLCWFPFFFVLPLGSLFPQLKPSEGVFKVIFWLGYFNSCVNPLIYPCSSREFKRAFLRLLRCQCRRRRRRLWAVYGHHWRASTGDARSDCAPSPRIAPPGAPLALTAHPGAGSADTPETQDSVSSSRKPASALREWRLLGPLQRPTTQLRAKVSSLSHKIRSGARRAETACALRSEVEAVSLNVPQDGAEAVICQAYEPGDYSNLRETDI
T1 sequence (P43140 whole entry): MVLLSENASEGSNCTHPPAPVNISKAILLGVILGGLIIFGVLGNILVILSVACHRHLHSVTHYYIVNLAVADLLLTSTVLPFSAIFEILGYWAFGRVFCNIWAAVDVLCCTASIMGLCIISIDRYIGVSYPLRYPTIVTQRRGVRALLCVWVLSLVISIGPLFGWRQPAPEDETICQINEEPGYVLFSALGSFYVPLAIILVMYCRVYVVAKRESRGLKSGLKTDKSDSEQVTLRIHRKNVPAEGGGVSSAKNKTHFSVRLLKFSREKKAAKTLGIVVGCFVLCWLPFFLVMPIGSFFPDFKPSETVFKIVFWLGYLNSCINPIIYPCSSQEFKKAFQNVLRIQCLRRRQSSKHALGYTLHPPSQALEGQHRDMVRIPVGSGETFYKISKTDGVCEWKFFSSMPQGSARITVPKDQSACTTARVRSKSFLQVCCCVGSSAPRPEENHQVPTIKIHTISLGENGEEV
The experiment is described as follows: Binding affinity for alpha-1 adrenergic receptor in rat liver using [3H]prazosin. The essentials:
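Pooled male Sprague–Dawley rat liver membranes (50–150 µg/mL protein) in 50 mM Tris-HCl pH 7.7. [3H]prazosin, 50 min at 25 °C, 1.0 mL final volume; nonspecific binding with phentolamine 10⁻⁵ M. GF/B filtration, scintillation counting. At least four concentrations (10⁻¹⁰–10⁻³ M) run in duplicate; IC50 by logit plot; Ki by Cheng–Prusoff.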

A short description of experiment [2]: Ratio of ED50 of norepinephrine to that in PBZ-DSV. Type of experiment: functional. The essentials: (§1)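 Dog saphenous vein strips in Krebs buffer (pH 7.40, 95% O2/5% CO2, 37 °C), 2 g preload, isometric contraction. After equilibration and maximal NE (10⁻⁴ M) contraction, washed 60 min, exposed to PBZ 10⁻⁷ M for 30 min, washed 60 min. Control cumulative NE curve, then after 45–60 min washout, cumulative agonist curve. Molar ED50; index = ED50 NE / ED50 compound; Emax as % of NE maximum.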

A short description of experiment [3]: Ratio of ED50 of norepinephrine to that in rabbit aorta. The class given is functional. The essentials:
(§2)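 Helical rabbit aortic strip in 10-mL bath of Krebs buffer (pH 7.4, 37 ± 0.5 °C), 2 g initial tension, force-transducer contraction. Cumulative dose–response to NE (10⁻⁸ to 10⁻³ M), each dose to plateau. Washed every 10–15 min for 60–90 min and reset to 2 g before the test compound series. Molar ED50; index = ED50 NE / ED50 compound; Emax as % of NE maximum.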

Experiment [4] in a line: E max value expressed as percent maximum response of the tissue(PBZ-DSV) to norepinephrine. The essentials: as §1
Experiment [5] is described as follows: E max value expressed as percent maximum response of the tissue(rabbit aorta) to norepinephrine. The class given is tissue-based. The essentials:
as §2

For experiment [6], the target named is T2, Adrenergic receptor alpha-2 (Rattus norvegicus, UniProt P22086+P19328+P22909).
T2 sequence (P22086 whole entry): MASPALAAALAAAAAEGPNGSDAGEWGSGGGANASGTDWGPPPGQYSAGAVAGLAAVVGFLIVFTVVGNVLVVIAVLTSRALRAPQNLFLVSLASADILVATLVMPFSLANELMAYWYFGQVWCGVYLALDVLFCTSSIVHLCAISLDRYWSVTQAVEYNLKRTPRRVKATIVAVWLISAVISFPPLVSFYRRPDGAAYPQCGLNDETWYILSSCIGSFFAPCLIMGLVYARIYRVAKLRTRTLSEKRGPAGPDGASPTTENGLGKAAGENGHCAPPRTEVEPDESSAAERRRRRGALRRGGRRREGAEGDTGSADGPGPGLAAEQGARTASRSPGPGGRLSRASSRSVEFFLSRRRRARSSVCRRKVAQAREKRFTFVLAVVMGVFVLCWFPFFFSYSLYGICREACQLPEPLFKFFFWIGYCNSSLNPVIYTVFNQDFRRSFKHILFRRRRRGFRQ
T2 sequence (P19328 whole entry): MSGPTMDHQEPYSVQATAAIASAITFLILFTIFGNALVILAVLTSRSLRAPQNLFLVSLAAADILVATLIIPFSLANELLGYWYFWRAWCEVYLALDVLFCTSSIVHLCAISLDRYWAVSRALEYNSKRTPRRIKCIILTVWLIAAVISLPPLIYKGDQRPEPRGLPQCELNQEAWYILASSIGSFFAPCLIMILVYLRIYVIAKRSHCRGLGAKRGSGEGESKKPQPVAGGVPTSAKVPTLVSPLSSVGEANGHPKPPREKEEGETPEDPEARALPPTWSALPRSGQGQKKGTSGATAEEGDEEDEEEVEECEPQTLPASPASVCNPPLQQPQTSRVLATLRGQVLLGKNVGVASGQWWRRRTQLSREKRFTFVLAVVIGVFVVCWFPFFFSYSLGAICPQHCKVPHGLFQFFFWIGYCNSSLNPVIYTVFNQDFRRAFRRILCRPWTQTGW
T2 sequence (P22909 whole entry): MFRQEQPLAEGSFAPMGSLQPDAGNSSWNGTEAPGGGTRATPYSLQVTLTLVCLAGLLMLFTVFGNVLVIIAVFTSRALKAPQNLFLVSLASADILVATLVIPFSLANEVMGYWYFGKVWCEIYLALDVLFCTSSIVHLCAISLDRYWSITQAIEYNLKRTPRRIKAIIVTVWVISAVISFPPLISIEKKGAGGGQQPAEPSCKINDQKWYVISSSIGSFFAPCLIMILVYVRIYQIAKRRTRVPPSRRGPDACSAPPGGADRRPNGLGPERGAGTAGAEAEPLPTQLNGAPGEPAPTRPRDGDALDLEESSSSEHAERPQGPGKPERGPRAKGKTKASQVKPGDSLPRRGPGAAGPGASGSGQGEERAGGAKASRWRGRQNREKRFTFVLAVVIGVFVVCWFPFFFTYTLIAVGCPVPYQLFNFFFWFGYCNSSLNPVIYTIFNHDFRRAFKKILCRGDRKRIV
The experiment is described as follows: Binding affinity for alpha-2 adrenergic receptor in rat cortex using [3H]rauwolscine. The essentials:
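Pooled male Sprague–Dawley rat cerebral cortex membranes (50–150 µg/mL protein) in 50 mM Tris-HCl pH 7.7. [3H]rauwolscine, 2 h at 0 °C, 1.0 mL final volume; nonspecific binding with phentolamine 10⁻⁵ M. GF/B filtration, scintillation counting. At least four concentrations (10⁻¹⁰–10⁻³ M) run in duplicate; IC50 by logit plot; Ki by Cheng–Prusoff.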

As to `Oc1ccc2c(c1O)CCC[C@H]2C1=NCCN1`, the Ki in experiment [1] was determined as 523 nM; in experiment [6], 0.55 nM. In addition, the Index in experiment [2] worked out at 248; in experiment [3] it was 29. Also, the E max was 102 in experiment [4] and 128 in experiment [5].
Regarding `Oc1ccc2c(c1O)CCC[C@@H]2C1=NCCN1`, the Ki in experiment [1] was found to be 817 nM; in experiment [6], 28 nM. The Index is 15.4 in experiment [2] and 1 in experiment [3]. Besides, the E max came to 74 in experiment [4] and 94 in experiment [5].
Take `Oc1ccc2c(c1O)CCCC2C1=NCCN1` (racemic): the Index came to 184 in experiment [2] and 13 in experiment [3]. The figures for the E max in experiment [4] and in experiment [5] were 102 and 114, respectively.
